Calls of active or inactive are those of the source. The rule behind the calls is not given here.

Test [1] is described as follows: Growth inhibition of human Colon cancer cells. Type of test: functional. To be noted: Cancer cell lines; for CC50: read-out: LC50 (the source's name).
Test [2] can be described thus: Growth inhibition of human Melanoma cells. Format: functional. The following applies: Melanoma cell.
Test [3] in a line: Growth inhibition of human Ovarian cancer cells. The following applies: Cancer cell lines. Type of test: functional.
A short description of test [4]: Growth inhibition of human CNS cancer cells. Type of test: functional. The following applies: Cancer cell lines.
The nature of test [5]: Growth inhibition of human Breast cancer cells. To be noted: Cancer cell lines. Format: functional.
Test [6] can be described thus: Growth inhibition of human Renal cancer cells. Format: functional. The following applies: Cancer cell lines.
The nature of test [7]: Growth inhibition of human NSCLC cells. Format: functional.
The nature of test [8]: Growth inhibition of human Leukemia cells. Type of test: functional. The following applies: for GI50 / TGI: Leukemia cell.
Test [9] is described as follows: Growth inhibition of human Prostate cancer cells. Type of test: functional. The following applies: Cancer cell lines.
Test [10] deals with REH. The test is described as follows: Cytotoxicity against human REH cells assessed as reduction in cell viability at 100 to 250 uM after 48 to 72 hrs by MTT assay. Format: functional, cell-based. The essentials: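 MTT viability read-out in leukemic cells treated with 10, 50, 100 and 250 µM or with 0.1, 0.5, 1, 5 and 10 µM. Cells harvested after 48 and 72 h. Compounds dissolved in DMSO.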
(In general: Tetrazolium assays rely on reduction of a dye to a coloured formazan, in cell work by metabolically active cells.)

Test [11] has as its system REH. The test is described as follows: Cytotoxicity against human REH cells assessed as reduction in cell viability at 10 to 250 uM after 24 to 72 hrs by trypan blue exclusion assay. Format: functional, cell-based. The essentials:
(§1)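 Reh, K562 and Nalm6 leukemic cells were treated with 10, 50, 100 and 250 µM or with 0.1, 0.5, 1, 5 and 10 µM (compounds dissolved in DMSO). Viability was scored by trypan blue after 24, 48 and 72 h. DMSO-treated cells served as vehicle control.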

Test [12] relates to K562. The experiment in a line: Cytotoxicity against human K562 cells assessed as reduction in cell viability at 10 to 250 uM after 24 to 72 hrs by trypan blue exclusion assay. Format: functional, cell-based. A digest of the protocol: as §1
For test [13], the system named is NALM-6. The test is described as follows: Cytotoxicity against human NALM6 cells assessed as reduction in cell viability at 10 to 250 uM after 24 to 72 hrs by trypan blue exclusion assay. Type of test: functional, cell-based. The essentials:
as §1

Broadly, the GI50 is the concentration at which growth is held to half of that of the control. Low values mean more potent growth inhibition, high ones less potent growth inhibition. Usually TGI stands for the concentration at which net growth stops. Higher therefore signals lower sensitivity of the cells. As usually defined, the LC50 is the concentration lethal to half of the exposed cells or organisms. A high value points to a less lethal substance. Take `COc1ccc(-c2nc3sc(Cc4ccccc4)nn3c2SC#N)cc1`: the GI50 in test [1] was determined as 4.1 µM; in [2] it was 5.8 µM; in test [3] it was 5.6 µM; in [4] it was 3.9 µM; in test [5] it was 4.8 µM; in test [6], 7.9 µM. Besides, the GI50 in test [7] stood at 4.6 µM; in test [8] it was 3.6 µM. The TGI in test [1] came to 61.7 µM; in test [2], 77.6 µM; in [3], 56.2 µM; in test [4], 55 µM; in test [5] it was 60.3 µM; in test [6], 70.8 µM. Further, the TGI in test [7] was found to be 52.5 µM; in test [8], 72.4 µM. Besides, in test [2], the LC50 was 89.1 µM. The same molecule showed an LC50 (concentration killing 50% of cells) in test [7] of 83.2 µM.

Consider `N#CSc1c(-c2ccccc2)nc2sc(Cc3ccccc3)nn12`, for which the GI50 came out at 11.2 µM in [1]; 20.9 µM in test [2]; 15.5 µM in test [9]; 9.8 µM in [3]; 4.4 µM in test [4]; 7.4 µM in test [5]. Moreover, the figures for the GI50 in test [6], in test [7] and in test [8] were 15.1 µM, 6 µM and 13.5 µM, respectively. Further, the TGI amounted to 91.2 µM in test [1]; 85.1 µM in test [2]; 40.7 µM in test [9]; 79.4 µM in [3]; 77.6 µM in test [4]; 75.9 µM in test [5]. Also, the total growth inhibition concentration (TGI) is 70.8 µM in test [6], 75.9 µM in [7] and 57.5 µM in [8]. For the same molecule, the LC50 in test [3] was 97.7 µM; in test [6] it was 95.5 µM. The molecule further registered an LC50 (concentration killing 50% of cells) in test [7] of 97.7 µM.

For `O=Cc1c(-c2ccc([N+](=O)[O-])cc2)nc2sc(Cc3ccccc3)nn12`, the GI50 turned out to be 3.1 µM in test [1]; 3.7 µM in test [2]; 3 µM in [9]; 4.1 µM in test [3]; 2.9 µM in test [4]; 2.8 µM in test [5]. Besides, the GI50 in test [6] came out at 3.7 µM; in [7], 2.9 µM; in test [8], 5.9 µM. Further, the TGI in [1] stood at 31.6 µM; in test [2] it was 42.7 µM; in test [9], 50.1 µM; in [3], 39.8 µM; in test [4], 26.9 µM; in test [5], 26.3 µM. Besides, the TGI in test [6] came to 58.9 µM; in [7], 45.7 µM; in test [8], 26.3 µM. Also, in test [1], the CC50 was 85.1 µM. Moreover, the LC50 in [4] and in test [5] was 83.2 µM each time. The molecule further yielded an LC50 (concentration killing 50% of cells) in test [7] of 95.5 µM. In test [8], this molecule returned an LC50 (concentration causing 50% net cell kill) of 69.2 µM.

Consider `CO[C@H]1/C=C/O[C@@]2(C)Oc3c(C)c(O)c4c(O)c(cc(O)c4c3C2=O)NC(=O)/C(C)=C\C=C\[C@H](C)[C@H](O)[C@@H](C)[C@@H](O)[C@@H](C)[C@H](OC(C)=O)[C@@H]1C` [RIFAMYCIN], for which the GI50 came out at 10 µM in test [1]; 15.5 µM in test [2]; 10 µM in test [9]; 18.6 µM in test [3]; 21.4 µM in test [4]; 16.6 µM in test [5]. Further, the 50% growth inhibitory concentration (GI50) in test [6] was determined as 15.9 µM; in test [7] it was 14.5 µM; in [8] it was 3.2 µM.

On to `Clc1ccc(-c2cn3nc(Cc4ccccc4)sc3n2)cc1`, for which the GI50 in test [1] was determined as 2.2 µM; in test [2], 3.7 µM; in [9] it was 2.9 µM; in [3] it was 4.6 µM; in test [4], 5 µM; in test [5], 4 µM. In addition, the GI50 was determined as 2.6 µM in [6], 7.6 µM in [7] and 2.1 µM in test [8]. In addition, the TGI worked out at 5.3 µM in test [1]; 8.9 µM in test [2]; 8.1 µM in test [9]; 10.5 µM in test [3]; 13.8 µM in test [4]; 12 µM in test [5]. Also, the TGI in test [6] was 5.9 µM; in test [7], 20.9 µM; in test [8], 23.4 µM. Also, the CC50 in test [1] amounted to 14.1 µM; in test [9] (read-out: LC50 (the source's name)), 23.4 µM. In addition, the LC50 in test [2] came out at 21.9 µM; in [3], 30.9 µM; in test [4], 34.7 µM; in test [5], 49 µM; in [6], 15.1 µM. The outcome in [10], in test [11], in test [12] and in [13] was Active. The LC50 (concentration killing 50% of cells) in test [7] is 57.5 µM. The LC50 (concentration causing 50% net cell kill) in [8] turned out to be 95.5 µM.

Turning to `O=Cc1c(-c2ccc(F)cc2)nc2sc(CCC3CCCCC3)nn12`, the concentration for 50% growth inhibition (GI50) worked out at 5.9 µM in [1]; 21.9 µM in test [2]; 7.4 µM in test [9]; 12.3 µM in test [3]; 7.1 µM in test [4]; 11.8 µM in test [5]. Moreover, the values for the GI50 in test [6], in test [7] and in [8] were 14.1 µM, 13.2 µM and 10.2 µM, respectively. The TGI in test [1] was 63.1 µM; in test [2] it was 87.1 µM; in [3], 97.7 µM; in test [4] it was 67.6 µM; in test [5] it was 61.7 µM; in test [6], 93.3 µM. The figures for the TGI in test [7] and in [8] were 75.9 µM and 70.8 µM, respectively.

Regarding `O=[N+]([O-])c1ccc(-c2nc3sc(Cc4ccccc4)nn3c2Br)cc1`, the GI50 in test [1] was 52.5 µM; in test [2], 40.7 µM; in [9], 42.7 µM; in test [3], 6.3 µM; in test [4], 3.4 µM; in test [5], 17.4 µM. Also, the GI50 in test [6] is 3.7 µM; in test [7] it was 12.6 µM; in test [8] it was 69.2 µM. Further, the TGI in test [1] was 83.2 µM; in test [3] it was 83.2 µM; in [4], 47.9 µM; in test [5] it was 79.4 µM; in test [6] it was 64.6 µM; in test [7] it was 56.2 µM.
